We go through four compounds from publication PMC5488297 (Chemistry (Weinheim an Der Bergstrasse, Germany), 2017).

The test system of test [1] is U87 (αVβ3+) human glioblastoma cells. Nature of the test: Anti‐proliferative activity, CellTiter-Glo ATP cell viability, U87. Type of test: cell-based. Particulars: 144 h. The procedure, abridged:
(§1)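 U87 human glioblastoma cells were used alongside an isogenic U87 clone with the β3 integrin subunit gene deleted by CRISPR-Cas9. Absence of αVβ3 was confirmed by flow cytometry using anti-αVβ3 antibody LM609 plus a fluorescent secondary antibody. Cells were exposed to increasing concentrations of test compound for 144 h, with free paclitaxel run in parallel. Viability was read as cellular ATP by CellTiter-Glo. IC50 was taken as the concentration giving 50 % inhibition of viability.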

For test [2], the system named is U87 β3‐KO (αVβ3−) cells. As to the kind of experiment: Anti‐proliferative activity, CellTiter-Glo ATP cell viability, U87 β3‐KO. Type of test: cell-based. Particulars: Homo sapiens, 144 h. An outline of the steps: as §1
The subject of test [3] is U87 (αVβ3+) and U87 β3‐KO (αVβ3−) cells. Nature of the test: Targeting index / selectivity between U87 β3‐KO and U87 cells. As to conditions: for Targeting index (TI): [IC50(αVβ3−)/IC50(αVβ3+)]conjugate/[IC50(αVβ3−)/IC50(αVβ3+)]paclitaxel. It counts as cell-based, human. The procedure, abridged: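 The targeting index uses IC50s from the 144 h CellTiter-Glo ATP viability assay on the isogenic U87 and U87 β3-KO (CRISPR-Cas9 β3 deletion) pair. The ratio IC50(β3-KO)/IC50(U87) for the conjugate is divided by the same ratio for free paclitaxel tested in parallel under identical conditions.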

The target in test [4] is purified αVβ3 receptor (Homo sapiens, UniProt P05106+P06756). Nature of the test: Inhibition of biotinylated vitronectin binding to purified αVβ3 receptor.
purified αVβ3 receptor, sequence (P06756 891-1048): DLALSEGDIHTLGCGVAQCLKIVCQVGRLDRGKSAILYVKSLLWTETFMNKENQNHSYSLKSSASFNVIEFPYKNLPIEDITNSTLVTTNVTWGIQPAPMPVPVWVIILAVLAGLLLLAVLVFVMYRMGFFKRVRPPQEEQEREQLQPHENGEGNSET
purified αVβ3 receptor, sequence (P06756 31-889): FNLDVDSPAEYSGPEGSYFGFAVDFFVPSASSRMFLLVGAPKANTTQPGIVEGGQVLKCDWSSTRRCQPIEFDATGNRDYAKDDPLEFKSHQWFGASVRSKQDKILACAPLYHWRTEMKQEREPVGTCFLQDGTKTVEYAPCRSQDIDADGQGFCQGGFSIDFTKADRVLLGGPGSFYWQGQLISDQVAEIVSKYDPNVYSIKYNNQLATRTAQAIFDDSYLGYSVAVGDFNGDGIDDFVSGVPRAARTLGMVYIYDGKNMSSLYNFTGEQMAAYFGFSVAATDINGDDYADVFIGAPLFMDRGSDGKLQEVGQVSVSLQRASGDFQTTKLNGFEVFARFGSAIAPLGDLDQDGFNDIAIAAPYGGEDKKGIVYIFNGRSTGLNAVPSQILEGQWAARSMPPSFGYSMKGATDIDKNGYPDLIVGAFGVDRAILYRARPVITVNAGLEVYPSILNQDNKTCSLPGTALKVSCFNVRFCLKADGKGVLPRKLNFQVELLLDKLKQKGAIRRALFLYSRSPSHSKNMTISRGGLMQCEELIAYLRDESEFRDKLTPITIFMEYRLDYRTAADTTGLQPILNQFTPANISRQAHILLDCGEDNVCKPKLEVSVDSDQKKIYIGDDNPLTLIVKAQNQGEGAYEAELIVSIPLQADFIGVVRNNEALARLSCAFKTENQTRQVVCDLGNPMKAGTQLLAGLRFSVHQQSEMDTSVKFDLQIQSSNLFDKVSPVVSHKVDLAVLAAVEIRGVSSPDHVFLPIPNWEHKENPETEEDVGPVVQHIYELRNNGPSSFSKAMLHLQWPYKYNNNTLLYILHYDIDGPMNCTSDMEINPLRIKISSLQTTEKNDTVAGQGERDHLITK
purified αVβ3 receptor, sequence (P05106 27-788): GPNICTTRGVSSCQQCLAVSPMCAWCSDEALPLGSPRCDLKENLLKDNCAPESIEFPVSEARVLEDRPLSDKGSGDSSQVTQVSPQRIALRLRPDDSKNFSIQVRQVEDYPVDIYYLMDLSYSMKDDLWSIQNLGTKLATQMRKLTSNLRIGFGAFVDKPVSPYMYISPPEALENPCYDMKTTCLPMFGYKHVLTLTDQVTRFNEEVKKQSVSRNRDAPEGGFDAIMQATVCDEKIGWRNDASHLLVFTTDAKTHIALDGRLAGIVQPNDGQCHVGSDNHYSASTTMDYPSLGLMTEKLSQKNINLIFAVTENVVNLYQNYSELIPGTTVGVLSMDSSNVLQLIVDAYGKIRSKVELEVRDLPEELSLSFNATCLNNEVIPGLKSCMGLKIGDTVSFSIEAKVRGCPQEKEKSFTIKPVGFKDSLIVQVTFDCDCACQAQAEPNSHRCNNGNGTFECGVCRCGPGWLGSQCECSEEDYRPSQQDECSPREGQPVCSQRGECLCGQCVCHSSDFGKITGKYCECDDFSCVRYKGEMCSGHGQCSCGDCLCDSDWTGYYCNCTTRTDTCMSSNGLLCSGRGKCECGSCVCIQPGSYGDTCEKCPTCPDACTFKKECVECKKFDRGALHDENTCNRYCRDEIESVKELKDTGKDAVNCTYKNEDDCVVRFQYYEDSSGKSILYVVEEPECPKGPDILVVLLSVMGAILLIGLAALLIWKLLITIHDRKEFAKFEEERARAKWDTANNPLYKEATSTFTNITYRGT
For test [5], the system named is FAK/Akt integrin‐activated transduction pathway. As to conditions: cited from earlier work.
Test [6] deals with integrin‐mediated cell infiltration processes. As to conditions: cited from earlier work.

On to `CC(=O)O[C@H]1C(=O)[C@@]2(C)[C@H]([C@H](OC(=O)c3ccccc3)[C@]3(O)C[C@H](OC(=O)[C@H](O)[C@@H](NC(=O)c4ccccc4)c4ccccc4)C(C)=C1C3(C)C)[C@]1(OC(C)=O)CO[C@@H]1C[C@@H]2O` [Paclitaxel], for which 0.64 nM corresponded to half-maximal inhibition in test [1] (IC50). For the same compound, the IC50 in test [2] was 0.28 nM. Further, in test [3] (144 h), the “times more effective on U87 β3‐KO cells (than on U87)” value is 2.3 times and the “Targeting index (TI)” value amounted to 1.

As for `CC(=O)O[C@H]1C(=O)[C@@]2(C)[C@H]([C@H](OC(=O)c3ccccc3)[C@]3(O)C[C@H](OC(=O)[C@H](OC(=O)N(C)CCN(C)C(=O)OCc4ccc(NC(=O)[C@H](C)NC(=O)[C@@H](NC(=O)CCCC(=O)NCc5ccc(CN6C(=O)[C@H]7CC(=O)N[C@H](C(=O)O)CC(=O)NCC(=O)N[C@@H](CCCNC(=N)N)C(=O)NC[C@H]6C(=O)N7)cc5)C(C)C)cc4)[C@@H](NC(=O)c4ccccc4)c4ccccc4)C(C)=C1C3(C)C)[C@]1(OC(C)=O)CO[C@@H]1C[C@@H]2O` [compound 2, cyclo[DKP‐isoDGR]‐Val‐Ala‐PTX], in test [4], the IC50 came to 11 ± 0.2 nM and the “affinity for the purified integrin αVβ3 receptor (in words)” value is “low nanomolar affinity”. Further, the “Targeting index (TI)” value in test [3] (144 h) is given as 9.9. Besides, the “targeting ability (in words)” value in test [3] (two isogenic cancer cell lines expressing integrin αVβ3 at different levels) is recorded as “notable targeting ability”.

`CC(=O)O[C@H]1C(=O)[C@@]2(C)[C@H]([C@H](OC(=O)c3ccccc3)[C@]3(O)C[C@H](OC(=O)[C@H](OC(=O)N(C)CCN(C)C(=O)OCc4ccc(NC(=O)[C@H](C)NC(=O)[C@@H](NC(=O)CCCC(=O)NCc5ccc(CN6C(=O)[C@H]7CC(=O)N[C@@H](CCCNC(=N)N)C(=O)NCC(=O)N[C@@H](CC(=O)O)C(=O)NC[C@H]6C(=O)N7)cc5)C(C)C)cc4)[C@@H](NC(=O)c4ccccc4)c4ccccc4)C(C)=C1C3(C)C)[C@]1(OC(C)=O)CO[C@@H]1C[C@@H]2O` [compound 4, cyclo[DKP‐RGD]‐Val‐Ala‐PTX] showed an IC50 in test [4] of 13.3 ± 3.6 nM. Further, the “Targeting index (TI)” value in test [3] (144 h) is 2.4.

As for cyclo[DKP‐isoDGR] [compound 1], in test [5], the “effect on FAK/Akt integrin‐activated transduction pathway” value is “inhibitory effects”. In addition, in test [6], the “effect on integrin‐mediated cell infiltration processes” value was “inhibitory effects”.
